# Source: PubChem
# This excerpt belongs to a sample that is enriched for hits.
# PostGolgi yeast: phenotypic screen on post-Golgi transport, primary screen | post-Golgi transport phenotypic cell assay | inhibition, % at 10 µM | 98,000 compounds, 0.9% hits;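 further: yeast cells grown in 1536-well plates; yeast grown about 18 h at 30C before absorbance read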
# PostGolgi ctrl: growth inhibition of yeast control strain, primary screen, counter-screen for post-Golgi transport modulator project. efflux-deficient yeast background strain, growth absorbance A615, 16 h. inhibition, % at 10 µM. 98,000 compounds, 5% hits. AID 738, 2007
# Yeast lifespan up: compounds extending yeast replicative lifespan, primary screen, S. cerevisiae, OD615 | 130,000 compounds, 0.68% hits | inhibition of the nicotinamide effect, % at 10 µM | S. cerevisiae growth with nicotinamide; deaD strain in restrictive glucose medium;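 active means inhibition above a set limit, placed 3 SD over the median of all compounds, cut at about 26% in these data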;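 further: 0% = nicotinamide-treated wells and 100% = cells grown without nicotinamide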
#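 Test system: DeaD-strain S. cerevisiae / Buffer or medium: restrictive glucose medium / Also added: nicotinamide 1.5 mM / Doses: one concentration, 10 µM, DMSO 0.25% / Schedule: 48 h at 30 °C / Signal: OD615 measurement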
# Yeast growth inh: growth inhibitors of yeast BB579 in restrictive medium, primary screen, yeast lifespan-shortening project, S. cerevisiae; OD615, 48 h; inhibition, % at 10 µM; 140,000 compounds, 0.51% hits; AID 804, 2007;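 active means inhibition above a set limit, 3 SD over the mean compound inhibition, cut at about 44% in these data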
#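 System: Saccharomyces cerevisiae DeaD strain BB579, replicative lifespan model yeast | Buffer or medium: Restrictive glucose-based CSMM-D medium | Times: 4 h preincubation and 48 h exposure at 30 °C | Detection: OD615 turbidity measurement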
# An asterisk follows results filed as active; · = no result shown. Unless noted, no stated cut-off is given here; in the data, active means inhibition above about 30%; inactive means the rest.
SMILES,PostGolgi yeast,PostGolgi ctrl,Yeast lifespan up,Yeast growth inh
O=c1[nH]c(SCc2cccc(Cl)c2)nc2c1CCCC2,0.3,33.6*,-5.7,-22.2
CC(CO)Nc1nc(SCc2ccccc2)nc2sc3c(c12)CCC3 (centres undefined),1.1,49.7*,-29.7,-32.3
COc1ccccc1NS(=O)(=O)c1ccc(NC(=O)c2nc3nc(C)cc(C(F)F)n3n2)cc1,0.0,7.6,-1.5,-6.3
COC(=O)c1ccccc1OCCCN(C)C,·,·,2.3,-8.6
C=CCOc1ccc(/C=C/C(=O)Nc2ccc(C(=O)NC)cc2)cc1,·,·,-4.0,-11.7
C/C=C/c1ccc(OCCCCn2cncn2)c(OC)c1,1.8,31.1*,-18.9,-63.7
O=C(/C=C/c1ccccc1)N1CCN(c2c(Cl)cccc2[N+](=O)[O-])CC1,·,·,2.6,-27.4
O=S(=O)(Cc1ccccc1Cl)N1CCN(Cc2ccc3c(c2)OCO3)CC1,89.3*,35.2*,-20.9,-37.9
COc1ccccc1-c1nc(C#N)c(NCc2ccc(F)cc2)o1,0.3,40.8*,-24.4,-65.0
COc1ccc(C/C(C)=N/NC(=O)c2cccnc2)cc1,·,·,6.5,-34.4
CC(C)(C)c1nnc(N/N=C/c2cc(Br)ccc2O)n(N)c1=O,·,·,-0.7,53.0*
Cc1ccc(NC(=O)C2(NC(=O)c3ccccn3)CCCCC2)cc1Br,·,·,-3.0,-41.2
O=C1c2ccccc2C(=O)N1OCc1ccccc1,-17.7,6.5,71.7*,-7.0
CN(C)S(=O)(=O)Oc1cccc(C(=O)Nc2ccc(Cl)c(Cl)c2)c1,10.3,36.3*,-16.7,-21.9
Cc1c(NC(=S)NC(=O)c2cc3ccccc3o2)c(=O)n(-c2ccccc2)n1C,·,·,1.1,-57.7
Cc1cccc(-n2ncc3c(N4CCCC4)ncnc32)c1,·,·,·,-43.7
C=CCNC(=O)c1ccc2nc(-c3ccccc3)c(-c3ccccc3)nc2c1,8.3,35.9*,-13.9,-55.2
COc1ccc(C2=NN3C(C2)c2ccccc2OC32C(=O)N(C)c3ccccc32)cc1 (centres undefined),4.4,30.1*,-18.6,-15.4
CC(=O)c1cccc(S(=O)(=O)NCC2CCCCC2)c1,·,·,6.0,-26.5
Cc1cc(NC(=O)CCC(=O)N(CC(=O)NCC2CCCO2)Cc2ccc(F)cc2)no1 (centres undefined),·,·,·,-6.7
CCOC(=O)c1c(C)sc2c1N(C(=O)CN1CCOCC1)c1cc(Cl)ccc1S2,-8.7,53.5*,-1.2,-8.4
O=c1c2ccccc2nc(-c2ccc(Cl)c(Cl)c2)n1O,-12.4,-18.9,76.2*,-17.2
CCOC(=O)c1ccc(NC(=O)C(C)N2C(=O)c3ccccc3C2=O)cc1 (centres undefined),10.0,-3.2,27.2*,-54.5
CC(C)c1ccc2occ(-c3nn[nH]n3)c(=O)c2c1,·,·,59.3*,-26.6
Cc1c(NC2=C(Cl)C(=O)N(c3ccccc3)C2=O)c(=O)n(-c2ccccc2)n1C,7.5,31.1*,-33.3,-29.9
SMILES,PostGolgi yeast,PostGolgi ctrl,Yeast lifespan up,Yeast growth inh
CC(c1ccc(Cl)cc1)n1c(-c2ccc3ccccc3n2)n[nH]c1=S (centres undefined),3.1,54.6*,-8.7,28.4
CCCN(CCC)C(=O)Cc1coc2ccc3ccccc3c12,-1.1,41.9*,-3.3,-44.7
Cc1ccc(-n2ncc(C#N)c2/N=C/N(C)C)cc1,-4.3,33.3*,-16.8,18.7
COc1ccc(CNc2oc(Cc3cccc4ccccc34)nc2C#N)cc1,-5.8,34.9*,-1.4,-25.6
COc1ccc(/C=C2/C(=O)ON=C2c2ccccc2)cc1OC,-3.5,29.4,27.4*,61.2*
O=C(NC1(C(=O)NC2CCCCC2)CCCCC1)c1ccccn1,-6.8,31.6*,-8.0,-36.2
CCCC(=O)Nc1nc2ccc(OCC)cc2s1,-19.5,6.1,-9.7,-7.7
CC(C)NS(=O)(=O)c1cc(C(=O)O)ccc1Cl,·,·,26.5*,-24.0
CC(C)CCn1c(SCCc2ccccc2)nc2c1c(=O)[nH]c(=O)n2C,-7.3,35.1*,2.3,-53.0
Cc1ccc(-c2c[n+](CC(=O)Nc3cc(=O)n(C)c(=O)n3C)c3n2CCC3)cc1,·,·,7.7,-7.9
Cc1nn(-c2ccccc2)c2c1/C(=N/O)CC(C)(C)C2,2.1,6.4,-9.9,-29.1
O=C(COc1ccccc1)Nc1sc2c(c1C(=O)NCc1cccnc1)CCCC2,-2.6,9.7,-20.2,-63.1
CC/C(=N\NC(=O)C(N)=O)c1ccccc1O,·,·,3.6,-34.4
